Lmaj promast – inhibitors of Leishmania major promastigote growth. inhibition, % at 10 µM. AID 1063. 200,000 tested, 9% active. Leishmania major promastigotes, resazurin fluorescence viability; in the data active = inhibition above about 50%;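 also: promastigotes grown with compound for 44 hours at 28 °C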
HCT116 PTEN-null – growth suppressors of cells with PTEN tumor suppressor deletion; 140,000 tested, 1.2% active; viability, % at 10 µM; HCT116 PTEN-null viability, CellTiter-Glo, 60 h; active compounds read low;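 active = viability at or below a set limit, 4 SD under the median of all tested compounds, cut at about 3.7% in these data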;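 also: PTEN knockout HCT116 line with beta catenin targeted HCT116 as companion control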
TNAP inh noacc – TNAP (human) inhibition, acceptor-free conditions; P05186; purified TNAP, CDP-star luminescence, 30 min; inhibition, % at 20 µM; 200,000 tested, 0.26% active;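 active = tissue-nonspecific alkaline phosphatase inhibition above about 50% at 20 µM in the single-dose screen, limit read from the data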
TNAP act hiacc – TNAP (human) activation, high acceptor | AID 1136 | 200,000 tested, under 10 active | purified TNAP, CDP-star luminescence, 1 M DEA, 30 min; active compounds read high; 0 = EDTA background, 1 = DMSO-only activity | activation factor at 20 µM;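 active = activation factor at least 2 at 20 µM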
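system = human TNAP | amount = enzyme diluted 1/800 final | reagent = 100 µM CDP-star substrate | signal = luminescent substrate turnover signal | dosing = one dose, 20 µM | benchmarks = EDTA negative control, DMSO positive control | measure = activation factor | timing = 30 min reaction, room temperature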
TNAP inh hiacc – blocks human TNAP under high phosphate acceptor concentration. P05186. purified TNAP, CDP-star luminescence, 1 M DEA. inhibition, % at 20 µM. 200,000 tested, 0.03% active;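 active = over 50% inhibition of tissue-nonspecific alkaline phosphatase at 20 µM in the single-dose screen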
bCat KO growth – beta-catenin-lacking colon tumor cell growth suppression | HCT116 beta-catenin knockout viability, CellTiter-Glo, 60 h; active compounds read low | viability, % at 10 µM | 140,000 tested, 1.5% active;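 active = viability at or under a set limit, the compound median less 4 SD, cut at about 6% in these data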
Hits are given with their value; . = inactive; / = not tested or not shown. The list is not random: actives were taken first. Their share in the collection is about 9.6%.

SMILES | Lmaj promast | HCT116 PTEN-null | TNAP inh noacc | TNAP act hiacc | TNAP inh hiacc | bCat KO growth
COc1ccc(O[C@H]2C=C[C@@H](c3ccccc3)O[C@@H]2COC(=O)CC/C(C)=N/OC[C@@H](O)[C@H]2O[C@@H]3OC(C)(C)O[C@@H]3[C@H]2O)cc1 | . | . | . | . | . | .
COc1cc([N+](=O)[O-])ccc1NC(=O)CN1CCN(C(=O)c2ccco2)CC1 | . | / | . | . | . | /
O=C(Oc1c(CN2CCOCC2)cc(Cl)c2cccnc12)c1ccccc1 | 100.3 | / | . | . | . | /
Cc1ccc(NC(=O)Cn2nc(C)c(S(=O)(=O)N(C)C)c2C)cc1 | . | / | . | . | . | /
COc1ccc(-n2cc(CNCCc3cnc[nH]3)c(-c3cccc(F)c3)n2)cc1 | 100.3 | / | . | . | . | /
CCC(C)NCCOCCOc1ccccc1-c1ccccc1 (stereo unspecified) | 85 | . | . | . | . | .
O=C(O)CCN1CCc2ccccc2C1c1cccs1 (stereo unspecified) | . | / | . | . | . | /

Screening data from PubChem BioAssay.
